Test results reported in ChEMBL document CHEMBL4346686, “Discovery and biological evaluation of novel androgen receptor antagonist for castration-resistant prostate cancer” (Eur J Med Chem, 2019).
The source made the active and inactive calls. No cut-off for these calls is given here.

What was measured:
CWR22R = assay: Antiproliferative activity against human 22Rv1 cells assessed as reduction in cell viability incubated for 6 days by CCK8 assay; format: functional, cell-based; conditions: 22Rv1, 144 h
Method in brief: (§1)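 Cells seeded (2×10^4 per well for VCaP, 1–3×10^3 for the others) and compound added after 24 h as a 9-point, 3-fold serial dilution. Exposure 6 days, then CCK-8 for 1–4 h and absorbance at 450 nm. IC50 from curve fit, mean of at least two independent experiments run in duplicate.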

PC-3 = assay: Antiproliferative activity against human PC3 cells assessed as reduction in cell viability incubated for 6 days by CCK8 assay; format: functional, cell-based; conditions: PC-3, 144 h; method in brief: as §1
VCaP [1] = assay: Antiproliferative activity against human VCaP cells assessed as reduction in cell viability incubated for 6 days by CCK8 assay; format: functional, cell-based; conditions: 144 h; method in brief: as §1
[2] = Antiproliferative activity against human LNCaP-AR cells assessed as reduction in cell viability incubated for 6 days by CCK8 assay; format: functional, cell-based; conditions: 144 h; method in brief: as §1
L02 = assay: Antiproliferative activity against human L02 cells assessed as reduction in cell viability incubated for 6 days by CCK8 assay; format: cell-based; conditions: L02, 144 h; method in brief: as §1
[3] = biological target: T1, Androgen receptor (Homo sapiens) (UniProt P10275); assay: Antagonist activity at androgen receptor in human VCaP cells assessed as inhibition of R1881-induced FKBP5 mRNA expression at 5 uM after 24 hrs by qRT-PCR analysis; format: cell-based
T1 sequence (whole entry): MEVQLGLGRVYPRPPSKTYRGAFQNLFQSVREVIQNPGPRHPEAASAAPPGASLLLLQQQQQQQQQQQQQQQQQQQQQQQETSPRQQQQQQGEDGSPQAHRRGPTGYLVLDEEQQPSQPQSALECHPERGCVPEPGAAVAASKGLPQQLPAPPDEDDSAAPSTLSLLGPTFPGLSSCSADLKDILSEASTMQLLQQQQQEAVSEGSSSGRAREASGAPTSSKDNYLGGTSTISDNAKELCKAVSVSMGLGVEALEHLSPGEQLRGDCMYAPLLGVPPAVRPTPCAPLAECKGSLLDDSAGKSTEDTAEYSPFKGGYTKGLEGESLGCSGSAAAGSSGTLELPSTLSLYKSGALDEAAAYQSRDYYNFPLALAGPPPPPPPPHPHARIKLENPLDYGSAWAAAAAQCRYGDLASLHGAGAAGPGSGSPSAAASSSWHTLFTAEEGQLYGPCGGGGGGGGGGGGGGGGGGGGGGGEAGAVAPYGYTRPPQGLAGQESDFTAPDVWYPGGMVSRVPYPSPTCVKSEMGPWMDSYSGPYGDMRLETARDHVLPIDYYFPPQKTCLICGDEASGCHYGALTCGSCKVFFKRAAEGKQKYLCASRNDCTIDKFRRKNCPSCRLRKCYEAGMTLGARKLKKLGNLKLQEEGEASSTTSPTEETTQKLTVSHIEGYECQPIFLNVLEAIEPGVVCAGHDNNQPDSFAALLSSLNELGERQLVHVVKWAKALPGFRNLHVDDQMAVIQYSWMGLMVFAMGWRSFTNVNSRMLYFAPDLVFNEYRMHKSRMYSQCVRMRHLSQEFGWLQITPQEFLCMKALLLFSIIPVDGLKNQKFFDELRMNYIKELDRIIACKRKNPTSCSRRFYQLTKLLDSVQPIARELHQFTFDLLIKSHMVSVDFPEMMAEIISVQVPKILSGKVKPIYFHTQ
Method in brief: (§2)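 VCaP cells kept 48 h in DMEM with 5% charcoal-stripped FBS, then treated 24 h with compound plus 0.2 nM R1881. RNA extracted with TRIzol, reverse-transcribed, and PSA or FKBP5 mRNA quantified by qRT-PCR normalized to GAPDH. Expressed relative to DMSO-treated samples; mean ± SD, n = 3, two-tailed t-test.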

[4] = biological target: T1, Androgen receptor (Homo sapiens); assay: Antagonist activity at androgen receptor in human VCaP cells assessed as inhibition of R1881-induced PSA mRNA expression at 5 uM after 24 hrs by qRT-PCR analysis; format: cell-based; method in brief: as §2
[5] = biological target: T2, Steroid 17-alpha-hydroxylase/17,20 lyase (Homo sapiens, UniProt P05093); assay: Inhibition of C-myc/DDK tagged human CYP17A1 expressed in HEK293T cells assessed as reduction in formation of 17-OHP at 10 uM incubated for 30 mins by LC-MS/MS analysis; format: cell-based; conditions: 0.5 h
T2 sequence (P05093 whole entry): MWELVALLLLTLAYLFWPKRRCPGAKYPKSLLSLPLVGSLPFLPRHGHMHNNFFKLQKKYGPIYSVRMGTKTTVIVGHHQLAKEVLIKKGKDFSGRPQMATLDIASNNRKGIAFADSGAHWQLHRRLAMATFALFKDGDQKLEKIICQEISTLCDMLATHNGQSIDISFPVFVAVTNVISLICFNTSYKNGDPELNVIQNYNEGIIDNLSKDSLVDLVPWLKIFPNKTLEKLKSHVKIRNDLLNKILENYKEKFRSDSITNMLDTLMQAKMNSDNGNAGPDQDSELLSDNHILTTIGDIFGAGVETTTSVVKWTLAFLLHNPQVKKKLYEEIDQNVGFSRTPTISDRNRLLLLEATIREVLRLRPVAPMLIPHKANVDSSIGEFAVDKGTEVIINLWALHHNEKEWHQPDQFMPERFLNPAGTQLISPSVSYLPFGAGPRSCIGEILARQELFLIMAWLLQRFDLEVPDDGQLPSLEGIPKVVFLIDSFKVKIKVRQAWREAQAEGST
Method in brief: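 CYP17A1 activity measured as 17α-hydroxyprogesterone formation in 50 mM Tris pH 7.4, 5 mM MgCl2. Incubation 30 min at 37 °C, quenched with 20% trichloroacetic acid; product quantified by LC-MS/MS. Mean ± SD, n = 2.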

[6] = Toxicity in BALB/c nude mouse xenografted with human VCaP cells assessed as weight loss at 30 mg/kg, po qd administered for 40 days relative to control; format: organism-based; conditions: in vivo, 960 h
VCaP [7] = assay: Antitumor activity against human VCaP cells xenografted in BALB/c nude mouse assessed as inhibition of tumor growth at 30 mg/kg, po qd administered for 40 days relative to control; format: functional
Method in brief: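 Male BALB/c nude mice, 5 weeks old, s.c. 1 × 10^7 VCaP cells in DMEM/Matrigel (1:1). Castrated under Nembutal at 150–200 mm3 and randomized (n = 8–10). Once tumors regrew to 200–350 mm3, oral 30 mg/kg qd for 40 days. TGI = [1 − (T − T0)/(C − C0)] × 100 from mean tumor volumes on first and last treatment days.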

inhibition at 10 µM [5]	SMILES	IC50 (CWR22R)	IC50 (PC-3)	IC50 (VCaP [1])	IC50 [2]	IC50 (L02)	inhibition [3]	inhibition [4]	Activity [6]	TGI (VCaP [7])
–	CCN(c1ccc(C#N)c(Cl)c1)c1cc(-c2c(C)noc2C)ccc1C	2.99 µM	4.84 µM	1.2 µM	0.19 µM	8.67 µM	–	–	–	–
–	CCN(c1ccccn1)c1cc(-c2c(C)noc2C)ccc1C	5.43 µM	4.8 µM	0.87 µM	0.63 µM	4.42 µM	–	–	–	–
–	Cc1ccc(-c2c(C)noc2C)cc1Nc1ccncc1	–	–	1.97 µM	3.7 µM	–	Active	Active	–	–
–	CCN(c1ccc(C#N)c(Cl)c1)c1cc(-c2cncnc2)ccc1C	> 30 µM	> 30 µM	3.92 µM	0.4 µM	–	Active	Active	–	–
100%	C[C@]12CC[C@H](O)CC1=CC[C@@H]1[C@@H]2CC[C@]2(C)C(c3cccnc3)=CC[C@@H]12 [ABIRATERONE]	–	–	–	–	–	–	–	–	–
–	CNC(=O)c1ccc(N2C(=S)N(c3ccc(C#N)c(C(F)(F)F)c3)C(=O)C2(C)C)cc1F [ENZALUTAMIDE]	> 30 µM	> 30 µM	–	0.19 µM	17.1 µM	–	–	Non-Toxic	43%
–	CCN(c1ccc(C#N)c(Cl)c1)c1cc(-c2cccnc2)ccc1C	2 µM	11 µM	1.27 µM	0.33 µM	12.7 µM	Active	Active	–	–
–	CCN(c1ccc(C#N)c(Cl)c1)c1cc(-c2ccnn2C)ccc1C	4.33 µM	7.29 µM	1.67 µM	0.17 µM	6.23 µM	Active	Active	–	–
50%	C[C@]12CC[C@H](O)CC1=CC[C@@H]1[C@@H]2CC[C@]2(C)C(n3cnc4ccccc43)=CC[C@@H]12 [GALETERONE]	–	–	–	–	–	–	–	–	–
–	CCN(c1ccc(C#N)c(Cl)c1)c1cc(-c2c[nH]nc2C)ccc1C	5.38 µM	9.03 µM	3.19 µM	0.32 µM	5.78 µM	–	–	–	–
–	N#Cc1ccc(N2CCCc3c(-c4cccnc4)cccc32)cc1C(F)(F)F	12.3 µM	7.97 µM	13.5 µM	0.12 µM	10.5 µM	–	–	–	–
–	CCN(c1cccc(-n2ccnc2)c1)c1ccc(C#N)c(Cl)c1	> 30 µM	> 30 µM	> 30 µM	0.33 µM	23.2 µM	–	–	–	–
